OX1R antag-1: OX1R (HCRTR1) antagonists, primary screen, fluorescence, CHO/OX1R cells, Fluo-8 calcium, orexin A | hit rate 0.43% among 330,000 | inhibition, % at 5 µM | Orexin/Hypocretin receptor type 1 (Homo sapiens), O43613 | Fluo-8 calcium fluorescence;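 active = inhibition above its plate's threshold, mean inhibition of all tested compounds on the plate plus 3 SD, cut at about 37% in these data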;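 note: 0% = orexin A challenge wells and 100% = SB-334867-A antagonist wells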
Target sequence (O43613 whole entry, looked up): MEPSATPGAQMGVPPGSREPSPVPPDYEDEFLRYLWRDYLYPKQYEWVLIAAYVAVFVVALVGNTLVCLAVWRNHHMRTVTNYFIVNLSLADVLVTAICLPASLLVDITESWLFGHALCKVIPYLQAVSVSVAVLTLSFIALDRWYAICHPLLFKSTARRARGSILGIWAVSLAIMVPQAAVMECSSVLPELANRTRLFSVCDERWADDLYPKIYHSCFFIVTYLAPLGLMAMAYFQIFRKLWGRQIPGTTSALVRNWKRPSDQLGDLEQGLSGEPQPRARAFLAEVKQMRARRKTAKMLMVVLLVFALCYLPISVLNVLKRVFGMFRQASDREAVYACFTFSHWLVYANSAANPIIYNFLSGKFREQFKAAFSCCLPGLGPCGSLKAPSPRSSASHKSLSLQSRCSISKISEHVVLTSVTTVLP
CHO parental Ca: ATP-evoked calcium signal inhibitors, parental CHO, primary screen, counter-screen for OX1R antagonist project, cell-based, fluorescence, Fluo-8 calcium dye; hit rate 0.63% among 330,000; parental CHO-K1, ATP-induced calcium, Fluo-8 fluorescence; inhibition, % at 5.6 µM;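 active = inhibition above that plate's mean sample inhibition plus 3 SD, cut at about 26% in these data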;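 note: 0% = ATP-challenged DMSO wells and 100% = DMSO wells without ATP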
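Test system: untransfected parental CHO cell line. Compound: one dose, 5.6 µM nominal. Detection: intracellular calcium via Fluo-8 no-wash fluorescent dye. Measure: % inhibition. Benchmarks: ATP-challenged DMSO wells low, unchallenged DMSO wells high.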
TRPN1 ag: zebrafish TRPN1 channel agonists, primary screen, cell-based, HEK293, calcium fluorescence; transient receptor potential cation channel N1 (TRPN1/NompC), Danio rerio; HEK293 zebrafish TRPN1-YFP, Fluo-8 calcium fluorescence; 100% = response to 87 µM carbachol; activation, % at 3 µM; hit rate 0.18% among 220,000; AID 1424, 2008;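 active = activation above its plate's cutoff, the mean activation of test wells on that plate plus 3 SD, cut at about 19% in these data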;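 note: 0% = DMSO alone and 100% = 87 µM carbachol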
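Material: zebrafish TRPN1-YFP in HEK293 cells; Doses: single test compound dose, 3 µM nominal, 0.3% DMSO; Timing: dye loading 1 h at 37 °C, then 30 min room temperature; Technique: intracellular calcium fluorescence with Fluo-8; Benchmarks: high carbachol 87 µM, low DMSO alone.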
TRPML3 ag: human TRPML3 channel agonists, primary screen, cell-based, HEK293 TRPML3-YFP, Fluo-8 calcium fluorescence, 3 µM. 100% = the carbachol control signal. activation, % at 3 µM. hit rate 0.29% among 220,000;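 active = activation above its plate's cutoff, the mean activation of the plate's test wells plus 3 SD, cut at about 12% in these data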;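 note: 0% = DMSO only wells and 100% = carbachol wells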
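Material: HEK293 cells stably carrying human TRPML3-YFP; compound dosing: single dose, 3 µM final nominal compound, 0.3% DMSO final; incubation: 1-h 37 °C dye load, 5-s basal, 120-s post-compound reads; technique: Fluo-8 intracellular calcium fluorescence, excitation 470-495 nm, emission 515-575 nm; read-out basis: percent activation from peak-to-basal fluorescence ratio, scaled between DMSO and carbachol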
OX1R antag-2: antagonists of human orexin 1 receptor (OX1R). AID 485270, 2010. OX1R-expressing cells, FRET antagonist read-out. Orexin/Hypocretin receptor type 1 (Homo sapiens), O43613. inhibition, % at 6.6 µM. hit rate 1.8% among 330,000; in the data active = inhibition mostly above about 38%, no sharp cut-off; inactive = mostly below about 40%;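 note: 0% = agonist challenge alone and 100% = reference antagonist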
* marks the source's active call; other numbers are inactive results; / = not tested or not shown. A selection: hits, their analogues and other compounds. The true share with any hit is near 2.5%.

SMILES	OX1R antag-1	CHO parental Ca	TRPN1 ag	TRPML3 ag	OX1R antag-2
CCN(CC)C(c1ccc(C)cc1)c1nnnn1C1CCCCC1 (centres undefined)	-37	26*	-3	-1	25
CC(C)=CCC/C(C)=C/Cc1c(O)ccc(C(=O)/C=C/c2ccc(O)cc2)c1O	-15	-9	3	0	24
S=C(Nc1ccc(Cl)cc1)NC1CCCCC1	-13	-3	7	6	20
CCS(=O)(=O)N1CCC(C(=O)Oc2ccccc2Cl)CC1	-20	-13	/	/	4
Cc1ccc(C(=O)NC2CCN(CC(=O)NC3CCC(C)CC3)CC2)cc1 (centres undefined)	-33	-19	/	/	2
O=C(OCC(=O)N1CCCCCC1)c1ccc([N+](=O)[O-])cc1Cl	-26	2	1	1	46*
C=CCn1c(C)cc(C(=O)CSc2nc3ccccc3o2)c1C	41*	43*	1	0	35
Cc1cc(C)c2ccc(=O)n(CC(=O)N/N=C/c3ccccc3Cl)c2n1	-19	-12	0	0	7
O=C(N/N=C/c1ccncc1)c1ccc(COc2cccc3cccnc23)cc1	-13	-13	3	1	24
Cc1ccc(-c2nc(C(=O)NCC3CCCO3)cc3c2[nH]c2ccccc23)cc1 (centres undefined)	-15	-5	/	/	50*
CC1(c2ccc(OC(F)F)cc2)NC(=O)N(CC(=O)Nc2ccccc2)C1=O (centres undefined)	52*	49*	/	/	1
CCN1/C(=C/c2ccc3cccc(C)c3[n+]2CC)Sc2ccccc21	100*	66*	32*	18*	32
Nc1c2c(nc3sc4c(c13)CCCC4)-c1ccccc1CC2	-7	-10	-1	1	72*
O=c1[nH]c(=O)c2cc([N+](=O)[O-])cc([N+](=O)[O-])c2[nH]1	-14	-7	2	0	52*
CC[C@H]1OC(=O)[C@H](C)[C@@H](O[C@H]2C[C@@](C)(OC)[C@@H](O)[C@H](C)O2)[C@H](C)[C@@H](O[C@@H]2O[C@H](C)C[C@H](N(C)C)[C@H]2O)[C@](C)(O)C[C@@H](C)C(=NOCOCCOC)[C@H](C)[C@@H](O)[C@]1(C)O	-31	-9	/	/	14
CC1CC1C(=O)Nc1nc(-c2ccc(Cl)s2)cs1 (centres undefined)	-1	1	-2	0	16
O=C(Nc1ccc(-c2nc3ccccc3o2)cc1)c1cc(-n2cnnc2)ccc1Cl	5	8	3	2	15
COc1ccccc1N1CCN(C(=O)Cc2c(C(=O)O)[nH]c3ccc(Cl)cc23)CC1	-5	-9	0	-1	12
CN(NS(=O)(=O)c1ccc(Cl)cc1)c1nc(C(F)(F)F)nc2ccccc12	-21	4	18	1	55*
N/C(=N\OC(=O)CCCCCN1C(=O)c2ccccc2C1=O)c1ccccc1	-9	-13	0	0	62*
O=C(CCc1ccccc1)NC(NC(=S)Nc1ccc(Cl)cc1)C(Cl)(Cl)Cl (centres undefined)	33	41*	3	1	66
O=C1NC(=Nc2ccccc2)S/C1=C\c1cccn1-c1ccccc1	17	-2	0	0	60*
O=C(O)CNC(=S)NCc1ccccc1	-11	10	-1	0	8
CCOC(=O)C1CCN(C(=O)COc2cc(C)c(Br)cc2C)CC1	50*	54*	3	0	54
CC(C)(C)OC(=O)N[C@@H](Cc1ccccc1)c1nnc(S(=O)(=O)Cc2ccccc2)o1	30	32*	4	3	20
SMILES	OX1R antag-1	CHO parental Ca	TRPN1 ag	TRPML3 ag	OX1R antag-2
CC(=O)N1c2ccc(S(=O)(=O)N(C)CC(=O)NC(C)c3ccccc3)cc2CC1C (centres undefined)	-25	-13	/	/	3
CCN(CC)c1ccc(/C=C(\C#N)c2nc(-c3cccs3)c(NC(C)=O)s2)cc1	/	/	22*	29*	/
O=Cc1cccc(OCc2cccc3ccccc23)c1	-2	0	/	/	-12
CC[C@@]1(C(=O)OC)N[C@H](CN(C)S(=O)(=O)c2ccc(C(C)(C)C)cc2)[C@@H]2C(=O)N(Cc3ccccc3)C(=O)[C@@H]21	-22	-14	/	/	-3
Nc1[nH]n(-c2ccccc2)c(=O)c1N=Nc1ccccc1	-2	-17	-5	-1	52
O=C(CCCc1c[nH]c2ccccc12)NCCc1c[nH]c2ccccc12	19	1	/	/	49*
O=C(Nc1cccc(NC(=O)c2ccco2)c1)c1ccccc1	-21	-21	/	/	16
CNc1cc(CSC)nc(SCc2ccc(Cl)c(Cl)c2)n1	55*	-17	-1	0	49*
O=C(Nc1cccc(NC(=O)c2nccc3ccccc23)c1)c1ccco1	-26	-1	/	/	54*
N#Cc1cc2c(=O)n3ccccc3nc2n(-c2ccc(Cl)cc2)c1=O	-12	-9	-1	0	49
CCC(C)C(=O)Nc1nnc(CCc2ccccc2)s1 (centres undefined)	-38	-20	/	/	11
Cc1cc2nsnc2c(S(=O)(=O)N2CCN(C)CC2)c1C	-5	-3	/	/	42*
COc1ccc(/C=C/C(=O)c2cc(Br)ccc2O)cc1OC	-30	-21	0	1	-1
Cc1cc(C(=O)COc2ccccc2C(N)=O)c(C)n1CC1CCCO1 (centres undefined)	34	34*	10	6	45
Cc1ccc(NC(=O)Cn2c(=O)oc3cc(S(=O)(=O)N4CCC(C)CC4)ccc32)cc1C	-8	32*	-1	1	14
CCc1cc2cccc(C)c2nc1SCC(=O)NNC(=O)c1ccco1	0	-21	0	0	70*
O=[N+]([O-])c1cc(C(F)(F)F)ccc1NCCCN1CCOCC1	-29	-13	-1	1	26
Cc1ccc(S(=O)(=O)/N=C2/NC(=O)/C(=C\c3ccccc3)S2)cc1	4	10	/	/	33*
Cc1cc(NC(=O)CCC(=O)N(Cc2ccco2)C(C(=O)NC2CCCCC2)c2ccccc2)no1 (centres undefined)	-18	-21	-1	0	53*
COc1ccc(CN2CC[C@H]3C=CC[C@@H](C(=O)NCCc4ccccc4)[C@H]3C2=O)cc1OC	20	-17	/	/	70*
COc1ccc(OC)c(NC(=O)CC2SC(=Nc3ccccc3)N(CCc3ccccn3)C2=O)c1 (centres undefined)	-25	-11	1	-1	22
Cc1c(N=NC2=C(O)CCCC2=O)c(=O)n(-c2ccccc2)n1C	-16	-4	-1	0	38
O=C(O)/C=C/C(=O)NC1CCC(CC2CCC(NC(=O)/C=C/C(=O)O)CC2)CC1 (centres undefined)	-2	-8	0	1	16
CCOc1ccc(-n2c(=O)c3sccc3n(Cc3cccc([N+](=O)[O-])c3)c2=O)cc1	-14	-2	0	1	28
CC(C(=O)Nc1ccccc1-c1ccccc1)N(C)Cc1nc2ccccc2c(=O)[nH]1 (centres undefined)	-34	-39	-1	0	33
CCOC(=O)N1CCN(C(=O)C2CCN(C(=O)c3ccc([N+](=O)[O-])cc3)CC2)CC1	-16	-4	/	/	55*
O=C(Oc1cccc(C(=S)N2CCOCC2)c1)c1cc([N+](=O)[O-])cc([N+](=O)[O-])c1	-14	-8	0	1	68*
